From PubChem BioAssay
LMPTP inh = LMPTP phosphatase inhibitors, primary screen, biochemical, fluorescence intensity, uHTS. Low molecular weight phosphotyrosine protein phosphatase (Homo sapiens), P24666. recombinant LMPTP-A, OMFP fluorogenic substrate. inhibition, % at 20 µM. 360,000 compounds, 0.22% hits;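 active means compounds that cut the enzyme signal by at least half of the control window in the single-dose screen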;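 further: plate controls were DMSO wells with enzyme plus substrate for no effect and substrate without enzyme for full effect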
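Test system – LMPTP-A phosphatase enzyme · Quantity – 0.625 nM LMPTP-A final · Reagent – OMFP substrate, 400 µM final · Dosing – one test concentration per compound, 20 µM, with 3% DMSO overall · Timing – 50 min enzyme reaction at room temperature, protected from light · Detection – fluorescence intensity · Controls – substrate-only low control, DMSO enzyme-plus-substrate high control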
DNMT1 inh = human DNMT1 methyltransferase inhibitors, primary screen, biochemical, molecular beacon, fluorescence, HinP1I cleavage, uHTS. DNA (cytosine-5)-methyltransferase 1 (Homo sapiens), P26358. inhibition (reported as % activation of signal), % at 10 µM. 360,000 compounds, 0.83% hits. AID 588458, 2011; in the data active means inhibition above about 50%
SUMO1 PPI mod = modulators of SUMO1 protein-protein interactions, primary screen, biochemical, uHTS; AID 602429, 2012; SUMO1 binding to a labelled peptide, TR-FRET, 1 h; 360,000 compounds, 0.33% hits; inhibition, % at 20 µM; in the data active means inhibition above about 37%
Target sequence (P63165 whole entry, looked up): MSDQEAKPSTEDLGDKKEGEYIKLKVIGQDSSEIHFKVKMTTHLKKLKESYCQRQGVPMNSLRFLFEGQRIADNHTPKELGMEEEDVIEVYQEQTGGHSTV
Scp-1 inhibitor = Scp-1 phosphatase inhibitors, primary screen, biochemical, colorimetric, uHTS. inhibition, % at 20 µM. 340,000 compounds, 0.88% hits. Recombinant Scp1, phosphopeptide, malachite green phosphate absorbance. AID 493091, 2011. Carboxy-terminal domain RNA polymerase II polypeptide A small phosphatase 1 (Homo …;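 active means inhibition above about 50% at 20 µM, limit read from the data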;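 further: plate controls were DMSO wells with enzyme for no effect and wells lacking enzyme for full effect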
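Material – SCP-1 phosphatase catalytic domain, residues 76-261 · Buffer or medium – Acidic Tris acetate buffer with magnesium and detergent · Also added – Phospho 17-mer peptide substrate · Compound – single 20 µM dose, 1% DMSO · Times – 45 min room-temperature reaction, 5 min colour, 30 min stabiliser · Technique – Phosphate-binding colour reagent, absorbance read at 630 nm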
STEP block = STEP phosphatase inhibitors, primary screen, biochemical, fluorescence intensity, uHTS. recombinant STEP, OMFP fluorogenic substrate. inhibition, % at 20 µM. 360,000 compounds, 0.25% hits. Tyrosine-protein phosphatase non-receptor type 5 (Homo sapiens), P54829;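 active means inhibition at 20 µM, scaled per plate between control wells, above about 37%, limit read from the data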;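 further: 0% = DMSO with enzyme and substrate and 100% = substrate only without enzyme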
Target sequence (P54829 whole entry, looked up): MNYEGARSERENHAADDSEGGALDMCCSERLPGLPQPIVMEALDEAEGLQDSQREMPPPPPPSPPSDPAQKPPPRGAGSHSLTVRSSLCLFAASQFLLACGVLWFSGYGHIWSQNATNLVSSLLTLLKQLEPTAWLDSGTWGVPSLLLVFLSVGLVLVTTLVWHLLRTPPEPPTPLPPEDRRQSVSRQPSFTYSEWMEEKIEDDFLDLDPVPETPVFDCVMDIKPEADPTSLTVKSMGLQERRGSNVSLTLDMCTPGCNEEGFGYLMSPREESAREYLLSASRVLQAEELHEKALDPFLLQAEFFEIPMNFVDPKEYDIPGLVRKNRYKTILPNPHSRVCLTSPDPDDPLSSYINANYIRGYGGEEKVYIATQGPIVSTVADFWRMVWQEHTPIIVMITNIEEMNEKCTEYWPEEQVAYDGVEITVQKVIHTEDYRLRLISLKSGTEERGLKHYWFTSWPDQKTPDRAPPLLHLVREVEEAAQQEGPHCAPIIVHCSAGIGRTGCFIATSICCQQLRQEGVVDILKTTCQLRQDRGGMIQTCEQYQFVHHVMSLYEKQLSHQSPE
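Material: STEP (striatal-enriched tyrosine phosphatase) enzyme, cell-free; Compound dosing: 20 µM single dose in 1% DMSO; Technique: fluorescence read at 480 nm ex / 540 nm em; Times: reaction 20 min, ambient temperature; Medium: 50 mM Bis-Tris pH 6.0 with 2.5 mM DTT and 0.005% Tween 20; Also added: OMFP at 25 µM.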
GRK2 aptamer HTS = compounds blocking aptamer binding on GRK2 – biochemical, human GRK2, bead flow cytometry, HTS, primary screen. Beta-adrenergic receptor kinase 1 (Homo sapiens), P25098. FAM-aptamer displacement from GRK2. inhibition of aptamer binding, % at 10 µM. 330,000 compounds, 0.59% hits. AID 488847, 2010;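 active means inhibition of aptamer binding above 40%, roughly 3 SD of noise, on plates passing a quality check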;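 further: median bead fluorescence of bound FAM aptamer so fluorescent compounds give negative values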
GRK2 inh confirm = GRK2 aptamer-displacing inhibitors, retest, confirmation, biochemical, cherry pick 1, bead flow cytometry; shares compounds with GRK2 aptamer HTS; bead-bound GRK2, FAM-aptamer displacement; aptamer displacement, % at 10 µM; 2,000 compounds, 4% hits;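 active means aptamer displacement above 40%, near three times the noise of non-fluorescent compounds, on plates passing quality checks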;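 further: negative values mostly reflect intrinsic compound fluorescence rather than true enhancement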
FAM quench CP1 = aptamer fluorescence quenching in GRK2 counter-screen | shares compounds with GRK2 aptamer HTS | fluorescence response (% of DMSO), % at 10 µM | Carboxyfluorescein RNA aptamer on beads, flow cytometry quenching; active compounds read low | 2,000 tested, under 10 active;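 active means compounds that quench the bead-bound fluorescent RNA probe, cutting fluorescence to under half of the solvent control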;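 further: counterscreen run without GRK2 so only probe quenching by compound is measured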
GRK2 CP2 = GRK2 aptamer-displacing inhibitors, hit retest, confirmation, biochemical, cherry pick 2, bead flow cytometry. bead-bound GRK2, FAM-aptamer displacement. AID 504782, 2011. 360 tested, under 10 active. inhibition of aptamer binding, % at 10 µM. shares compounds with GRK2 aptamer HTS;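 active means inhibition of aptamer binding above 40%, about triple the noise seen with nonglowing compounds, on plates passing quality control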;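 further: negative values mostly come from compounds that fluoresce themselves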
FAM quench CP2 = aptamer fluorescence quenching in GRK2 counter-screen; fluorescence response vs DMSO, % at 10 µM; 360 tested, under 10 active; shares compounds with GRK2 aptamer HTS; AID 588494; carboxyfluorescein RNA aptamer beads, flow cytometry quenching; active compounds read low;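 active means response vs DMSO under 50%, meaning signal dropped by over half, treated as fluorescence quencher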;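 further: labelled aptamer on streptavidin beads without GRK2 as a quench counter-screen; 100% = bead fluorescence of DMSO wells and lower means quenching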
* = called active by the depositor; / = no result given. In the library only some 2.1% were active in any assay of this set; here they are far more common.

SMILES	LMPTP inh	DNMT1 inh	SUMO1 PPI mod	Scp-1 inhibitor	STEP block	GRK2 aptamer HTS	GRK2 inh confirm	FAM quench CP1	others
Cc1nc(SCc2ccc(OCCC(C)C)cc2)n[nH]1	1	-1	-3	1	-1	100*	2	95
O=C1CCN(CCCc2ccccc2)CCN1[C@H](CO)Cc1ccccc1	-1	3	2	8	-1	1	/	/
Cc1nc(NCc2ccco2)c2c(C)c(C)sc2n1	4	2	2	-6	-1	4	/	/
CCCCn1cnc2c(c(-c3ccccc3)c(-c3ccccc3)n2Cc2ccco2)c1=N	0	-2	1	-3	-2	0	/	/
COc1ccc(C(=O)N(CN2CCCC2=O)c2ccc(C)cc2)cc1	0	-4	2	-9	0	0	/	/
CN(C)c1ccc(N=Nc2ccc(C(=O)O)cc2)cc1	8	33	-39	47	23	54*	2	102
Cc1c(C(=O)O)cccc1-n1c(C)cc(/C=N/NC(=O)c2cc3ccccc3o2)c1C	-3	4	11	-3	1	50*	3	136
OC(c1cccc(OCc2ccccc2)c1)c1nnc(-c2ccccc2)o1 (stereo not given)	3	-6	3	-10	3	0	-1	95
CC(C)(C)NC(=O)COC(=O)CCC(=O)c1ccc(F)cc1	-1	0	1	-7	-2	99*	0	101
O=C(CCCSc1nc2ccccc2s1)Nc1nccs1	0	-3	-4	-8	-2	0	/	/
COc1cc(C)c(NC(=O)COc2cccc3c2OC(C)(C)C3)cc1OC	-1	5	6	-3	-1	41*	/	/	GRK2 CP2=21;FAM quench CP2=99
CC(C)(C)C(=O)OC/C(N)=N/OC(=O)c1ccc(Cl)cc1	0	1	8	0	4	3	/	/
Cc1ccc2c(c1)Oc1ccc(NC(=O)CCl)cc1C(=O)N2	-1	7	-3	-13	-2	41*	-8	116
O=C(Nc1cccc(NC(=O)c2ccc(-c3ccc(Br)cc3)o2)c1)c1ccccc1	4	3	2	-5	-8	90*	-1	93
O=C(NC(=S)Nc1ccc2oc(-c3ccncc3)nc2c1)c1ccccc1F	0	18	7	-2	3	40	-14	100
Cc1nnc(NC(=O)CCS(=O)(=O)c2ccccc2)s1	1	17	2	14	4	9	2	100
COCCN1C(=O)C(=O)/C(=C(/O)c2ccc(S(=O)(=O)N3CCOCC3)cc2)C1c1cccc(OC)c1 (stereo not given)	2	4	-11	-4	-2	0	/	/
Cc1ccc(Oc2ccccc2NC(=O)C2=COCCO2)cc1	0	-1	9	-2	2	1	/	/
COCCNCCCOc1ccc(C(C)(C)c2ccccc2)cc1	-4	4	-1	-30	-1	100*	/	/	GRK2 CP2=-1;FAM quench CP2=101
C=CCn1c(CNC(=O)c2ccco2)nnc1SCC(=O)c1ccccc1	-1	0	3	-3	2	80*	-4	97
CC(C)(C)c1nnc(NC(=O)CCS(=O)(=O)c2ccccc2)s1	0	6	9	8	4	6	1	97
Cc1ccc(/C=C/C(=O)OC(C)C(=O)NC2CCCCC2C)o1 (stereo not given)	1	17	-5	21	0	3	/	/
Cc1nn(C)c(C)c1S(=O)(=O)N1CCCC(C(=O)N2CCN(c3ccccc3)CC2)C1 (stereo not given)	-1	0	3	-1	3	82*	-1	99
COc1ccc(/C=C2\SC(=O)N(CC(=O)Nc3cccnc3)C2=O)cc1OC	0	-5	-26	-1	-2	4	/	/
CCC1CCCCN1C(=O)c1sc2ncnc(N(CC)CC)c2c1C (stereo not given)	0	1	0	0	2	0	/	/
SMILES	LMPTP inh	DNMT1 inh	SUMO1 PPI mod	Scp-1 inhibitor	STEP block	GRK2 aptamer HTS	GRK2 inh confirm	FAM quench CP1	others
O=C1c2nccnc2C(=O)N1c1ccc(C(F)(F)F)cc1	-1	1	-2	-5	6	57*	-2	102
CCOc1ccc(Cl)cc1CSc1n[nH]c(CC)n1	-1	0	0	-1	0	61*	-14	101
CCCN(CCC)S(=O)(=O)c1ccc(C(=O)NCc2ccco2)cc1	0	6	6	-10	-1	64*	-2	103
CC(C)CC(=O)Nc1ccc(Oc2ccc3c(c2)C(=O)NC3=O)cc1	-7	-2	-16	-5	0	2	/	/
COc1cccc(CNc2ccc3[nH]c(=O)[nH]c3c2)c1OCc1ccccc1F	2	-11	-1	-6	-1	91*	3	101
COc1ccc(-n2c(N)c(C(=O)NCC3CCCO3)c3nc4ccccc4nc32)c(OC)c1 (stereo not given)	2	-23	-12	-3	2	4	/	/
CCN(C(=O)c1ccncc1)c1c(N)n(Cc2ccccc2)c(=O)[nH]c1=O	0	2	-2	-11	1	/	/	/
O=C(c1ccc(F)cc1)N1CCOCC1	0	1	-1	-6	-4	50*	0	101
